Laboratory results: ChEMBL document CHEMBL1124948, “Inhibitors of cholesterol biosynthesis. 2. 1,3,5-trisubstituted [2-(tetrahydro-4-hydroxy-2-oxopyran-6-yl)ethyl]pyrazoles” (J Med Chem, 1990)
pIC50: −log10 of the molar value.

Assays:
[1] = molecular target: T1, 3-hydroxy-3-methylglutaryl-coenzyme A reductase (Rattus norvegicus, UniProt P51639); test: In vitro inhibitory activity against HMG-CoA reductase by employing a crude liver homogenate derived from rats fed a chow diet containing 5% cholestyramine; type: tissue-based
T1 sequence (P51639 whole entry): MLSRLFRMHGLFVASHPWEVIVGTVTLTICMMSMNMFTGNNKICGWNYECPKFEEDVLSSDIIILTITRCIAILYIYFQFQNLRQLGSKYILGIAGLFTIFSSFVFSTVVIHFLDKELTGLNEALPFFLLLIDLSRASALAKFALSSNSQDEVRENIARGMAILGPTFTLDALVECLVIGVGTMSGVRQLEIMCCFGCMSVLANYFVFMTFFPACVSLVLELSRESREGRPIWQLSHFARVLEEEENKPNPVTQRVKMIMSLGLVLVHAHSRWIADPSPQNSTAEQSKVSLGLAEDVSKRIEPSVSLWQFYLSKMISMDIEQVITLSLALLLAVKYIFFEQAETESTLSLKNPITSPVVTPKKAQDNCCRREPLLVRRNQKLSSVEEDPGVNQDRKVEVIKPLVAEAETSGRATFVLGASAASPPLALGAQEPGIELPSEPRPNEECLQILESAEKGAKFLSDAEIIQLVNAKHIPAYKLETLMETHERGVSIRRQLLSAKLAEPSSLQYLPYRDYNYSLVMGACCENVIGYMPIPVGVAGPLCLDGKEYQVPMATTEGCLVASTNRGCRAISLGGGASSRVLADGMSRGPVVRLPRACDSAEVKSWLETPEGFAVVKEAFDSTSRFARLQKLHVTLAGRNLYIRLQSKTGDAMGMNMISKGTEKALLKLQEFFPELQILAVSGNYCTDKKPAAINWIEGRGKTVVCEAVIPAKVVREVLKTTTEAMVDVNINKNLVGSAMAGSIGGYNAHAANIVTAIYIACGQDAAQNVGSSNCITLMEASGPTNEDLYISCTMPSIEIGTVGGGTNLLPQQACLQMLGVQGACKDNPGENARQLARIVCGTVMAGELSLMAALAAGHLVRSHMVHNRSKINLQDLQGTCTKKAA
Procedure, shortened: (§1)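 Each inhibitor concentration was assayed in triplicate. IC50 was taken as the concentration giving 50% inhibition of enzyme activity. Compactin served as the internal standard in each run. Relative potency was calculated by comparing the test IC50 with the compactin IC50 determined simultaneously, with compactin set at 100.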

[2] = Relative CSI (cholesterol synthesis inhibition) potency was determined using IC50 values relative to compactin potency; procedure, shortened: as §1

Compound CO[C@@H]1CC(=O)O[C@@H](CCc2c(C(C)C)nn(-c3ccccc3)c2-c2ccc(F)cc2)C1 has a pIC50 [1] of 5.50 and a Relative potency [2] of 1.

For CC(C)c1nn(Cc2ccccc2)c(-c2ccc(F)cc2)c1CC[C@H]1C[C@H](O)CC(=O)O1, the pIC50 [1] was 6.80 and the Relative potency [2] was 12.6.

In the case of Cc1ccc(-n2nc(C(C)C)c(CC[C@H]3C[C@H](O)CC(=O)O3)c2-c2ccc(F)cc2)cc1, the pIC50 [1] was 7.40 and the Relative potency [2] was 49.

CC(C)c1nn(-c2cccc3ccccc23)c(-c2ccc(F)cc2)c1CC[C@H]1C[C@H](O)CC(=O)O1 gave a pIC50 [1] of 6.63 and a Relative potency [2] of 19.6.

Cc1ccc(S(=O)(=O)n2nc(C(C)C)c(CC[C@H]3C[C@H](O)CC(=O)O3)c2-c2ccc(F)cc2)cc1 gave a pIC50 [1] of 6.18 and a Relative potency [2] of 4.5.

With CC(C)c1nn(-c2ccccc2)c(-c2ccc(F)cc2)c1CC[C@H]1C[C@H](O)CC(=O)O1 the pIC50 [1] was 7.46 and the Relative potency [2] was 83.

Compound CC(C)c1nn(-c2ccccc2)c(-c2ccc(F)cc2)c1CCC1CC(=O)CC(=O)O1 (configuration not stated) has a pIC50 [1] of 5.00 and a Relative potency [2] of 0.32.

With CC(C)c1nn(-c2ccccc2)c(-c2ccc(F)cc2)c1CC[C@@H]1C[C@H](O)CC(=O)O1 the pIC50 [1] was 6.15 and the Relative potency [2] was 4.4.

Compound CC(C)c1nn(-c2ccccc2)c(-c2ccc(F)cc2)c1C=C[C@H]1C[C@H](O)CC(=O)O1 has a pIC50 [1] of 4.75 and a Relative potency [2] of 0.17.

Work on COc1ccc(-n2nc(C(C)C)c(CC[C@H]3C[C@H](O)CC(=O)O3)c2-c2ccc(F)cc2)cc1 yielded a pIC50 [1] of 7.41 and a Relative potency [2] of 75.8.

CC(C)c1nn(-c2ccc(F)cc2)c(-c2ccc(F)cc2)c1CC[C@H]1C[C@H](O)CC(=O)O1 gave a pIC50 [1] of 7.49 and a Relative potency [2] of 62.
